Screening data deposited in PubChem by Broad Institute.
Rows were chosen to be rich in hits. Some 3% of all compounds tested hit in one or more screens of this group.
esBAF inh = SWI/SNF esBAF complex inhibition. mouse ES cells, Bmi1-luciferase knock-in reporter, 24 h; 100% = twice the neutral-well signal. 2% of 350,000 active. reporter increase, % at 12.5 µM; in the data active means activation above about 40%; inconclusive means no clear call, values can overlap the other calls;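 further: a rise in the Bmi1 reporter signal indicates esBAF inhibition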
MITF TRPM1 HTS = increases MITF-driven TRPM1 promoter luciferase signal; SK-MEL-5 TRPM1-promoter luciferase, 24 h; % of positive control, neutral wells = 0; activation, % at 12.5 µM; 0.75% of 300,000 active; AID 588334;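 active means mean activation of at least 80% with every replicate also reaching 80%; inconclusive means mean reaches 80% but some replicate falls short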
Casp6 inh = inhibitors of human caspase-6; purified caspase-6, Z-VEID-R110 cleavage fluorescence; inhibition, % at 12.5 µM; 0.53% of 350,000 active; AID 686996; P55212;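 active means mean inhibition across replicates at least about 35%, with every replicate also reaching that limit, limit read from the data; inconclusive means only one of the two criteria met; inactive means neither criterion met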
XiGFP reactiv = X-chromosome reactivation activator | activation, % at 7.58 µM | XiGFP mouse fibroblasts, % GFP-positive cells imaging, 3 d; cells co-treated with 5-aza-dC sensitizer; scaled so ellipticine positive control = 100% | AID 743238 | 0.055% of 360,000 active;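 active means mean normalized replicate activation at least 10% and every replicate at or above 10%; inconclusive means only one of the two criteria met; inactive means mean below 10% and not all replicates reach 10%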
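System: 68-5-11 XiGFP fibroblast line; Timing: 3 days compound exposure; Compound dosing: one concentration, pinned; Benchmarks: positive control ellipticine, 6 µM final; Buffer or medium: DMEM containing 5-aza-dC.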
Wnt bcat act = activators of Wnt/beta-catenin signaling; activation, % at 9.35 µM; AID 743398; Wnt/beta-catenin reporter cell assay, activator, plate reader; 1.2% of 300,000 active; in the data active means activation above about 30%, passing the limit was not always enough; inconclusive means no clear call, values can overlap the other calls
NSD2 inh = blocks human histone methyltransferase NSD2. NSD2 peptide methylation, AlphaScreen, 120 min. inhibition, % at 12.5 µM. 0.54% of 310,000 active. O96028; in the data active means inhibition above about 50%
Target sequence (O96028 whole entry, looked up): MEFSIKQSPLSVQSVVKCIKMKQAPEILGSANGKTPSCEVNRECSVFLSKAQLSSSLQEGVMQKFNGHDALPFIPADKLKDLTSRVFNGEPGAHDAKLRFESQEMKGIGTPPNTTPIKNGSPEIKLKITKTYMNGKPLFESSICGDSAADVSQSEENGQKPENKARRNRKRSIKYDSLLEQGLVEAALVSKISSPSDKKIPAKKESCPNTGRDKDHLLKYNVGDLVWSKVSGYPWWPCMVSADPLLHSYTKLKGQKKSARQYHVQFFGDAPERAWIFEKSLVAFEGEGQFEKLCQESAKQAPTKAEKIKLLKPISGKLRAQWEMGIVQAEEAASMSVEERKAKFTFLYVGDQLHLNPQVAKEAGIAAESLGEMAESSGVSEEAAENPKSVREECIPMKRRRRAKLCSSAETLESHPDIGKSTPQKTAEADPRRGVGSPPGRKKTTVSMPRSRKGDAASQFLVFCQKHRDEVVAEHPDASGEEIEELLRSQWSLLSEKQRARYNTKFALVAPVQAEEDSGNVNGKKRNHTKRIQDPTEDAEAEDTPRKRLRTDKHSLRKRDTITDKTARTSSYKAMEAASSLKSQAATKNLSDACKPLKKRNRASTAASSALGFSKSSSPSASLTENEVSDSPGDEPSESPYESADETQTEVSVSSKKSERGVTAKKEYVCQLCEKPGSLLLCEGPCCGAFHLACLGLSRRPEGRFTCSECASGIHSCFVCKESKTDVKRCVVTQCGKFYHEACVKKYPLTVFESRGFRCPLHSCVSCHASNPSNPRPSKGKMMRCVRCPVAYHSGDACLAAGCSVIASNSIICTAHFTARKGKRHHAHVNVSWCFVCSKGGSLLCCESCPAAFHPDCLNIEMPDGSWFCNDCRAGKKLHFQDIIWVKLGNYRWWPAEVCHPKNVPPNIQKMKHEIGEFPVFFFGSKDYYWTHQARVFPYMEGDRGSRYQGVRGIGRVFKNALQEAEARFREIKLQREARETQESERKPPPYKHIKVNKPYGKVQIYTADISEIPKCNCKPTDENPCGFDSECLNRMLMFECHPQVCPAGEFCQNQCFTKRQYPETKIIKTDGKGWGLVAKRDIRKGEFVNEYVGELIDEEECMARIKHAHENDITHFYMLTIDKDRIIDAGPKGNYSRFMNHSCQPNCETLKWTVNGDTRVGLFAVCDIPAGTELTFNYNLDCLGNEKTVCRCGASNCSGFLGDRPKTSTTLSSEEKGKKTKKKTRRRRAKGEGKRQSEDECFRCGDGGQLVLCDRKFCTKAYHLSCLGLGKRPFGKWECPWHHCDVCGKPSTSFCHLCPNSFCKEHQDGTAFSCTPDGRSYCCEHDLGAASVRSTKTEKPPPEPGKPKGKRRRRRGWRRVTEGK
Hits are given with their value; – = inactive; ? = inconclusive; · = not tested or not shown.

SMILES	esBAF inh	MITF TRPM1 HTS	Casp6 inh	XiGFP reactiv	Wnt bcat act	NSD2 inh
Cc1cc2sc(NC(=O)c3ccco3)nc2cc1Cl	–	·	–	–	30.4	–
CN(C)c1ccc(/C=N/NC(=O)CCCO)cc1	·	–	–	–	–	–
COc1ccc(CNC(=O)Cn2cccc2C(=O)c2ccccc2C)cc1	47.2	–	–	–	–	–
Cc1ccccc1-c1ccc([C@H]2[C@@H](CO)N3C(=O)CN(C(=O)c4cccnc4)C[C@H]23)cc1	·	·	·	–	·	·
COc1ccc(CN(C)C[C@@H]2Oc3ccc(NC(=O)NC(C)C)cc3CC(=O)N([C@@H](C)CO)C[C@@H]2C)cc1	–	·	–	–	·	·
COc1cc(CNc2ccc3[nH]c(=O)[nH]c3c2)cc(Br)c1OCc1ccccc1F	–	–	–	–	–	–
CC1CCCN(C(=O)COC(=O)COc2ccc(Cl)cc2)C1 (centres undefined)	·	–	–	–	–	–
O=C1c2ccccc2C(=O)N1CCOc1ccccc1Br	·	–	–	–	–	–
C[C@@H]1CCCCO[C@H](CN(C)C(=O)Nc2ccc(F)cc2)[C@H](C)CN([C@@H](C)CO)C(=O)c2cc(NC(=O)Nc3cccc4ccccc34)ccc2O1	–	·	–	–	·	·
CN(C)c1ncnc2c1ncn2-c1ccccc1	59	–	–	–	–	–
O=C(NN1C(=O)C2CC=C(Cl)CC2C1=O)c1ccncc1 (centres undefined)	–	–	46.8	–	–	–
COc1ccc(S(=O)(=O)Nc2ccc3c(c2)C(=O)N([C@@H](C)CO)C[C@@H](C)[C@H](CN(C)S(=O)(=O)c2cccs2)OCCCC[C@@H](C)O3)cc1	–	·	–	–	·	·
Cc1ccccc1NC(=O)OCc1cn(-c2ccc(Cl)cc2)nn1	–	–	·	·	·	–
CC(C)(C)c1ccc(-c2nnc(N)o2)cc1	58.4	–	–	–	42.5	–
C[C@@H]1CN([C@@H](C)CO)C(=O)c2cc(C#CC3CC3)cnc2O[C@H]1CN(C)Cc1ccccc1C(=O)O	–	·	–	–	·	·
Cc1ccc(-c2nnc(-c3ccc(Br)cc3)o2)o1	64	·	·	·	–	–
CCOC(=O)c1c(NC(=O)/C=C\C(=O)O)sc(C)c1-c1ccccc1	–	–	–	–	–	–
c1ccc2sc(-c3ccncc3)nc2c1	·	–	–	–	42	–
CCOC(=O)c1sc(NC(=O)C2CCC2)cc1C	50	–	–	–	37	–
O=C(Nc1ccc(F)c(F)c1)c1ccc(-n2cncn2)c([N+](=O)[O-])c1	–	–	–	–	–	–
CCCNC(=O)Nc1ccc2c(c1)C(=O)N(C)C[C@H](OC)[C@@H](C)CN(C(C)=O)[C@H](C)CO2	–	·	–	–	·	·
O=C(NCc1ccco1)c1cc(-c2ccco2)on1	–	–	–	·	–	–
CCc1ccccc1Nc1nc(N)nc(CSCC(=O)Nc2ccc(C)c(C)c2)n1	·	–	–	–	57.3	–
O=C(NCc1ccccn1)Nc1ccc(Cl)cc1Cl	·	–	–	–	–	–
COc1ccc(-c2nnc(NC(=O)C(C)C)s2)c(OC)c1	42	–	–	–	34	·
SMILES	esBAF inh	MITF TRPM1 HTS	Casp6 inh	XiGFP reactiv	Wnt bcat act	NSD2 inh
CCC(=O)Oc1ccc(-c2cnc3ccccc3n2)cc1	–	–	–	·	–	–
CCOC(=O)Nc1ccc(OC)c([N+](=O)[O-])c1	–	–	–	–	–	–
C[C@H](CO)N1C[C@H](C)[C@H](CN(C)C(=O)C2CCC2)Oc2cc(-c3ccc(F)cc3)ccc2S1(=O)=O	·	·	·	–	·	·
CCOc1ccc(N/C=C\C(=O)c2ccc3c(c2)OCO3)cc1	·	–	–	·	–	–
Cc1ccc(S(=O)(=O)N2CCCC(C(=O)Nc3ccc(NC(=O)c4ccccn4)cc3)C2)cc1 (centres undefined)	–	–	·	·	60	–
Cc1ccc(Cc2c(-c3cccc(Cl)c3)nc3ccc(Br)cn23)cc1	?	·	–	–	40	·
Cc1ccccc1OCC1Cc2c(nc(N)c(C#N)c2N)O1 (centres undefined)	49.0	–	·	·	–	–
O=C(Nc1ccc(Cl)cc1)c1csc(COCCO)n1	53	·	–	–	–	–
COCCNC(=O)C(=O)Nc1cccc(Br)c1	56.9	–	–	·	–	–
Cc1noc(C)c1S(=O)(=O)Nc1cccc2c1O[C@H](CN(C)Cc1ccc(C(=O)Nc3ccccc3N)cc1)[C@H](C)CN([C@@H](C)CO)C2=O	–	·	–	–	·	·
CCCCc1nc2cc(C(=O)N3CCCC(OCCC)C3)ccc2o1 (centres undefined)	63.8	?	–	–	–	–
COc1ccc(C(=O)N2CCCC(c3ccccc3)C2)cc1 (centres undefined)	–	–	·	·	·	–
CC(OC(=O)c1ccco1)C(=O)Nc1nc(-c2ccccc2)cs1 (centres undefined)	48	89	–	–	–	–
Cc1cccc(C=NOCCc2ccccc2)n1	66	–	–	–	–	–
CC(C)c1ccc(N=C2N=C(N)c3ccccc32)cc1	·	–	–	–	49	–
C[C@H]1CN([C@@H](C)CO)C(=O)CCCn2nncc2CO[C@@H]1CN(C)S(=O)(=O)c1ccccc1F	–	·	–	–	·	·
COc1ccc2[nH]cc(C(=O)CNc3nc(C)cs3)c2c1	69.6	·	·	·	42.1	–
CCCC(=O)Nc1ccc2c(c1)C(=O)N(C)C[C@@H](OC)[C@H](C)CN(C(=O)c1ccccc1F)[C@H](C)CO2	–	·	–	–	·	·
Cc1nn(-c2ccc(Br)cc2)c(=O)c2ccccc12	–	–	–	–	42	–
O=C(Nc1ccc(N=Nc2ccccc2)cc1)c1ccccc1Cl	·	121	·	–	·	–
Cc1sc(NC(=S)NC(=O)CCc2ccccc2)c(C(N)=O)c1C	–	–	–	–	–	–
O=C(CCNC(=O)C1CCN(S(=O)(=O)c2ccc(F)cc2)CC1)NCc1ccc(F)cc1	–	–	–	–	–	–
CC(=O)Nc1cc(C(=O)OC(C(=O)c2ccccc2)c2ccccc2)ccc1C (centres undefined)	–	·	·	·	–	–
COc1cccc(S(=O)(=O)Nc2ccc3c(c2)[C@H]2C[C@@H](CC(=O)NCC(F)(F)F)O[C@@H](CO)[C@H]2O3)c1	–	·	–	–	·	·
COc1ccc(NC(=O)Nc2ccc3c(c2)CC(=O)N([C@@H](C)CO)C[C@@H](C)[C@H](CN(C)C(=O)Nc2ccccc2)O3)cc1	–	·	–	–	·	·
SMILES	esBAF inh	MITF TRPM1 HTS	Casp6 inh	XiGFP reactiv	Wnt bcat act	NSD2 inh
C/C(=N/NC(=O)c1ccccn1)c1c[nH]c2ccccc12	55	–	–	–	–	–
CC(=O)N(C)C[C@H]1Oc2cc(-c3cccc(C#N)c3)ccc2S(=O)(=O)N([C@@H](C)CO)C[C@H]1C	–	·	–	–	·	·
COc1ccccc1-c1cc(C(=O)NC(C)C)no1	52	–	–	·	–	–
CC(=O)N(C)c1cc([N+](=O)[O-])ccc1OCc1ccccc1	–	–	–	–	–	–
CN(C)c1ccc(NC(=O)N2CCOCC2)cc1	55.1	–	·	·	–	–
CCCC(=O)Nc1sc2c(c1C#N)CCCC2	52.7	–	·	·	·	–
